Four compounds from PubChem BioAssay AID623952 (Vanderbilt High Throughput Screening Facility, 2012) can be followed below.

The assay deals with G protein-activated inward rectifier potassium channel 2 (Homo sapiens) + G protein-activated inward rectifier potassium channel 1 (Homo sapiens) (UniProt P48051+P48549). As to the kind of experiment: GIRK1/2 channel opening, thallium influx – cell-based, minus mGlu8, HEK-293 hGIRK1/2, thallium flux, dose response (AID 623952). Particulars: HEK-293 hGIRK1/2, thallium flux FluoZin-2 fluorescence. The gist of the method:
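assay system = HEK-293 cells with stable human GIRK1/2 channel expression | incubation = dye loading ~60 min room temperature, compound 4 min pre-stimulus | reagent = bicarbonate thallium stimulus at pH 7.4, glutamate at EC20 | measure = Vehicle-corrected F/F0 slope, four-parameter logistic fit | detection = FluoZin-2 fluorescence thallium flux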

Sequence of G protein-activated inward rectifier potassium channel 2 (Homo sapiens) + G protein-activated inward rectifier potassium channel 1 (Homo sapiens) (P48051 whole entry, looked up): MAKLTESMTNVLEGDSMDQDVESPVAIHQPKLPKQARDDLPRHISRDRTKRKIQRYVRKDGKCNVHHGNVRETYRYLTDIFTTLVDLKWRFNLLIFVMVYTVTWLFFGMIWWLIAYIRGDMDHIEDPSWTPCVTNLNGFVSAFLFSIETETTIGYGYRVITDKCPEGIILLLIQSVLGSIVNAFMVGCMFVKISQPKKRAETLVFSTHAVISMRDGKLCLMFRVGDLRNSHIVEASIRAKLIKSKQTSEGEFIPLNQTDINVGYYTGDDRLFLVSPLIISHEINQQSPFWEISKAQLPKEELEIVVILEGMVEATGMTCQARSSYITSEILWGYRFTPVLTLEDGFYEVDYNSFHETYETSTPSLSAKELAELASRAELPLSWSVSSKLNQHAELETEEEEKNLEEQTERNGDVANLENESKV
Sequence of G protein-activated inward rectifier potassium channel 2 (Homo sapiens) + G protein-activated inward rectifier potassium channel 1 (Homo sapiens) (P48549 whole entry, looked up): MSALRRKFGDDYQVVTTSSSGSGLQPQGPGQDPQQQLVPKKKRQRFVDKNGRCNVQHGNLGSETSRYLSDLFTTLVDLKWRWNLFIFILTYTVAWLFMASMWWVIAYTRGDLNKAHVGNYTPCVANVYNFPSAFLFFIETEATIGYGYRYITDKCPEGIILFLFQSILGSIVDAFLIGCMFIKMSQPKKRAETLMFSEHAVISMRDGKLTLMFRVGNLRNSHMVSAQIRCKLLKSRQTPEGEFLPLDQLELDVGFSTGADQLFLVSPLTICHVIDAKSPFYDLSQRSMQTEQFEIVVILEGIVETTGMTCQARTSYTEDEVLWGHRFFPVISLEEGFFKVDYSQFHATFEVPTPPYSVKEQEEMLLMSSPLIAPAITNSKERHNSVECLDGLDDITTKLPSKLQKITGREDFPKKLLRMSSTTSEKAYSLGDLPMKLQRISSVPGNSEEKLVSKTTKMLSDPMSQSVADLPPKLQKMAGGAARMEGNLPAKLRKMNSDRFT

In the case of `Cc1cc(NC(=O)Nc2ccccc2)n(-c2ccccc2)n1`, the EC50 is 1690 nM. `Cc1ccc(-c2nnn(CC(=O)NC3CC4CCC3C4)n2)cc1` (centres undefined): the EC50 was 700 nM. On to `CCOc1ccccc1Nc1nnc(Cc2ccccc2Cl)c(=O)[nH]1`, for which the EC50 was 250 nM. For `Cc1ccc(NC(=O)Cc2ccccc2Cl)cc1S(=O)(=O)N(C)C`, the EC50 was 799 nM.
